Article PMC3140432 (Biochimica et biophysica acta, 2011)
Like-named read-outs stand apart in the source and are kept apart here.

Legend:
Gβ1γ2 [1] = target: T1, Gβ1γ2 (Homo sapiens, UniProt P62873); assay: Surface plasmon resonance direct binding to immobilized biotinylated Gβ1γ2
Gβγ = Gβγ (Homo sapiens, UniProt P62873); assay: SPR direct binding to Gβγ with surface regeneration protocol; conditions: for Kd: Kd (μM), surface regeneration protocol, average of N experiments; for koff: read-out: koff (×10^−4s^−1)
Procedure, shortened: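 Gβ1γ2, biotinylated at the Gβ N-terminus, was captured on neutravidin amine-coupled to the sensor (2000–10000 µRIU), then blocked with 1 mM biotin. The run used 50 mM HEPES pH 7.6, 1 mM EDTA, 100 mM NaCl, 0.1% C12E10, 1 mM DTT and 1.2% DMSO at 25°C. Dilutions were injected 7 min at 50 µL/min with 10 min dissociation. Regeneration was 3×30 s MgCl2/urea/guanidine-HCl. Data were reference/blank/DMSO-corrected, fitted by a regeneration kinetic model and averaged.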

Gβ1His6γ2C68S = Gβ1His6γ2C68S (Homo sapiens, UniProt P62873); assay: Non-covalent nano ESI QToF mass spectrometry of Gβγ-gallein complexes; type: binding; conditions: collision energies that maintain some non-covalent Gβ-Gγ interactions
Procedure, shortened: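 Test compound (100 µM) mixed with 5 µM Gβ1His6γ2C68S in 20 mM ammonium acetate, pH 7.0, for 30 min at room temperature. Intact non-covalent complexes were analysed by nano-ESI QToF MS under mild ionisation at low and high collision cell voltage. The C68S mutation blocks Gγ2 lipidation, so no detergent was used.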

Gβ1γ2 [2] = target: T1, Gβ1γ2; assay: [3H]-gallein binding to Gβγ, spin desalting column separation; conditions: 100 μM gallein or greater; 1 μM Gβγ
[3] = Kd (μM), kinetic titration, average of N experiments

Row | Kd (Gβ1γ2 [1]; [3]) [µM] | concentration above which non-specific/multiple binding sites were observed (Gβ1γ2 [1]; kinetic titration) | koff slower than that of M201 (Gβ1γ2 [1]; kinetic titration) [fold] | koff (Gβ1γ2 [1]; read-out: koff (×10^−4s^−1)) [s⁻¹] | kon (Gβ1γ2 [1]; read-out: kon (M^−1s^−1)) [M⁻¹ s⁻¹] | kon (Gβγ) [M⁻¹ s⁻¹] | Kd (Gβγ) [µM] | koff (Gβγ) [s⁻¹] | kon (Gβγ; read-out: kon (M^−1s^−1)) [M⁻¹ s⁻¹] | maximum binding stoichiometry (Gβ1γ2 [2]) | SPR response associated with binding to Gβγ (Gβ1γ2 [1]; control peptide, data not shown) | Compound | reversal of binding at higher collision energy (Gβ1His6γ2C68S) | Kd (Gβ1γ2 [1]; Kd (M), Equilibrium titration) [µM] | Kd (Gβ1γ2 [1]; Kd (M), Kinetic titration) [µM] | Kd (Gβ1γ2 [1]; average Kd) [µM] | Ka (association constant) (Gβ1γ2 [1]; equilibrium analysis, Rmax(obs) fit to 1:1 Langmuir isotherm, single data set) [M⁻¹] | koff (Gβ1γ2 [1]; read-out: koff (s^−1), Kinetic titration) [s⁻¹] | kon (Gβ1γ2 [1]; read-out: kon (M^−1s^−1), Kinetic titration) [M⁻¹ s⁻¹]
1 | 0.407 ± 0.24 | above 30 μM | 10 | 0.00035 ± 4.5e-05 | 870 ± 112 | 981 | 0.35 ± 0.03 | 0.00032 ± 2.7e-05 | 926 ± 55 | 1.6 moles of gallein to 1 mole of Gβγ |  | O=C1OC2(c3ccccc31)c1ccc(O)c(O)c1Oc1c2ccc(O)c1O [Gallein, 3′, 4′, 5′, 6′-tetrahydroxyspiro[2-benzofuran-3, 9′-xanthene]-1-one] | fully reversed |  |  |  |  |  | 
2 | 2 ± 0.3 | > 20 µM | 10 | 0.00086 ± 0.00024 | 390 ± 93 |  | 2.7 ± 0.45 | 0.00082 ± 0.00051 | 267 ± 137 |  |  | Nc1cccc(Nc2cc(S(=O)(=O)O)c(N)c3c2C(=O)c2ccccc2C3=O)c1 [compound 372, 1-amino-4-(3-aminoanilino)-9,10-dioxoanthracene-2-sulfonic acid] |  |  |  |  |  |  | 
3 |  |  |  |  |  |  |  |  |  |  | did not elicit a response | SIGK(L9A): Control peptide, non-binding in the ELISA experiments (SIGKAFKIAGYPDYD) [reference compound] |  |  |  |  |  |  | 

Row | Compound | Kd (Gβ1γ2 [1]; [3]) [µM] | concentration above which non-specific/multiple binding sites were observed (Gβ1γ2 [1]; kinetic titration) | koff slower than that of M201 (Gβ1γ2 [1]; kinetic titration) [fold] | koff (Gβ1γ2 [1]; read-out: koff (×10^−4s^−1)) [s⁻¹] | kon (Gβ1γ2 [1]; read-out: kon (M^−1s^−1)) [M⁻¹ s⁻¹] | kon (Gβγ) [M⁻¹ s⁻¹] | Kd (Gβγ) [µM] | koff (Gβγ) [s⁻¹] | kon (Gβγ; read-out: kon (M^−1s^−1)) [M⁻¹ s⁻¹] | maximum binding stoichiometry (Gβ1γ2 [2]) | SPR response associated with binding to Gβγ (Gβ1γ2 [1]; control peptide, data not shown) | reversal of binding at higher collision energy (Gβ1His6γ2C68S) | Kd (Gβ1γ2 [1]; Kd (M), Equilibrium titration) [µM] | Kd (Gβ1γ2 [1]; Kd (M), Kinetic titration) [µM] | Kd (Gβ1γ2 [1]; average Kd) [µM] | Ka (association constant) (Gβ1γ2 [1]; equilibrium analysis, Rmax(obs) fit to 1:1 Langmuir isotherm, single data set) [M⁻¹] | koff (Gβ1γ2 [1]; read-out: koff (s^−1), Kinetic titration) [s⁻¹] | kon (Gβ1γ2 [1]; read-out: kon (M^−1s^−1), Kinetic titration) [M⁻¹ s⁻¹]
4 | O=C(O)C1CCCCC1c1c2ccc(=O)c(O)c-2oc2c(O)c(O)ccc12 (stereo not shown) [M119, 2-(3,4,5-trihydroxy-6-oxoxanthen-9-yl)cyclohexane-1-carboxylic acid] |  |  |  | 0.0002 ± 8e-05 | 830 ± 200 |  |  |  |  |  |  |  | 0.46 | 0.12 | 0.276 ± 0.07 | 2.16e+06 | 0.00012 | 1027 ± 8
